Molecules are shown by their SMILES. A value given as a limit tells only on which side of the number the result lay.

In this experiment the test system is E. coli BW25113 ΔtolC growth inhibition, OD615. As to the kind of experiment: E. coli ΔtolC antibacterial growth inhibition – strain BW25113 ΔtolC::kan, dose response (AID 617). In outline:
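system = E. coli BW25113 tolC deletion strain (ΔtolC::kan), whole bacterial cells | technique = optical density (absorbance) at 615 nm | dosing = compounds in serially diluted dose-response series | times = bacterial growth with compound for 20 h, 37 °C | evaluation = growth-inhibition IC50 from four-parameter logistic curve, bounds set to 0% and 100%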
For `COc1ccc(/C=N/n2c(SC)nnc2-c2ccccc2)cc1C`, the half-inhibitory concentration (IC50) (as a rule, the point on the concentration scale where inhibition reaches its midpoint) is 16.5 µM.

For `c1ccc(Cn2nnc3c(N4CCN(Cc5ccc6c(c5)OCO6)CC4)ncnc32)cc1`, the IC50 was 22.6 µM.

For the molecule `Nc1nc(CN2CCN(c3cccc(Cl)c3)CC2)nc(N2CCCc3ccccc32)n1`, the IC50 is 4.27 µM.

As for `Cc1ccc(Cl)cc1N1CCN(C(=O)c2ccc(NS(=O)(=O)c3c(C)noc3C)cc2)CC1`, the concentration for half-maximal inhibition (IC50) was 29.4 µM.

For `COc1ccc2c(c1)CCc1c(C(=O)N3CCc4ccccc4C3)noc1-2`, the 50% inhibitory concentration (IC50) was 5.76 µM.

Take `Clc1ccc2[nH]c3c(c2c1)CCc1cn[nH]c1-3`: the half-inhibitory concentration (IC50) was 6.49 µM.

Regarding `COc1cc2ccccc2cc1C(=O)Nc1ccc(S(=O)(=O)Nc2cc(C)on2)cc1`, the 50% inhibitory concentration (IC50) is 10.7 µM.

In the case of `Brc1cc(Br)c2ncnc(N3CCCCC3)c2c1`, the IC50 is 34.6 µM.

Take `CCCCCSc1nnc(-c2cc(Br)ccc2N)c(=O)[nH]1`: the half-maximal inhibitory concentration (IC50) was 5.1 µM.

With `CC(C)OCCCNc1ncnc2c1[nH]c1ccc(F)cc12`, the IC50 was 7.21 µM.

Take `O=c1[nH]c(=O)n(C2CCCCCC2)c(O)c1C=NCc1ccc(F)cc1`: the IC50 was 14.6 µM.

Regarding `O=C(Nc1ccc(Cl)c(C(F)(F)F)c1)c1ccco1`, the IC50 is 7.46 µM.

`CCOC(=O)c1c(-c2ccc(OC)cc2)oc2ccc(OC(=O)N(C)C)cc12`: the concentration for half-maximal inhibition (IC50) was 12.9 µM.

Take `CCCOc1ccccc1C1CC(=O)Nc2cc3c(cc21)OCCO3` (stereo not drawn): the IC50 is 24.1 µM.

Regarding `Cc1ccccc1-c1nc(CS(=O)(=O)CC(=O)N2CCc3ccccc3C2)c(C)o1`, the IC50 was 31.7 µM.

As for `CCOc1ccc2nc(NC(=O)CN3CCC(n4nnc5cc(F)ccc54)CC3)sc2c1`, the concentration for half-maximal inhibition (IC50) was 15.4 µM.

As for `O=C(NCc1ccc2c(c1)OCO2)c1ccc(COc2cccc(Cl)c2)o1`, the half-inhibitory concentration (IC50) is 7.25 µM.

Turning to `CCOCCn1c(CN(Cc2ccccc2)Cc2ccccc2)nc2c1c(=O)n(C)c(=O)n2C`, the half-inhibitory concentration (IC50) was 13.2 µM.

In the case of `O=C1C2=C(Nc3ccccc3SC2c2ccco2)c2ccccc21` (stereo not drawn), the IC50 was below 0.2 µM.

`CSc1nc(-c2ccccc2)nc(N2CCCC2)c1C(C)=O`: the concentration for half-maximal inhibition (IC50) is 12.7 µM.

For the molecule `N#C/C(=C\c1ccc[nH]1)Sc1nc2ccccc2s1`, the IC50 was 4.28 µM.

For `CN1/C(=C\C(=O)COc2ccc3c(c2)OCO3)C(C)(C)c2ccccc21`, the IC50 is 11.2 µM.

On to `O=C(Nc1nc(-c2ccccc2)cs1)c1cccs1`, for which the half-inhibitory concentration (IC50) was 5.9 µM.

For `CC(C)(C)n1nnnc1C(c1cccs1)N(Cc1ccccc1)Cc1cccnc1` (stereo not drawn), the IC50 was 8.37 µM.

For `O=C(Nc1ccc(C(F)(F)F)cc1Cl)c1ccc(Cn2cc(Br)cn2)o1`, the IC50 is 9.95 µM.

On to `CC(C)N(Cc1nc(-c2ccc(Cl)cc2)no1)C(=O)c1cccs1`, for which the IC50 was 18.9 µM.

Turning to `Cc1cc(NC(=O)C2CCCCC2)nc2c1c(=O)oc1ccccc12`, the IC50 was 11.5 µM.

For the molecule `CC1CCCC(C)N1C(=O)CN1CCN(c2nc(-c3ccc(F)cc3)cs2)CC1` (stereo not drawn), the IC50 is 12 µM.

Take `CCn1c(SCC(=O)Nc2nc(-c3ccc(C)cc3)cs2)nnc1-c1ccccc1O`: the IC50 was 4.11 µM.

On to `COc1ccc(-c2[nH]c(-c3cccc(OC)c3)nc2SCC(=O)NCc2ccco2)cc1`, for which the half-maximal inhibitory concentration (IC50) is 11.1 µM.

In the case of `Cc1ccc2[nH]c3c(c2c1)CCc1cn[nH]c1-3`, the half-maximal inhibitory concentration (IC50) was 17.8 µM.

On to `Cn1c(=O)n(CCCOc2ccc(Cl)cc2)c2ccccc21`, for which the IC50 was 15.7 µM.

Consider `Cc1cc(N2CCN(C(c3ccccc3)c3ccccc3)CC2)n2ncnc2n1`, for which the concentration for half-maximal inhibition (IC50) was 26.6 µM.

Take `CCOC(=O)c1cn(CC)c2cc(N3CCSCC3)c(F)cc2c1=O`: the concentration for half-maximal inhibition (IC50) is 1.4 µM.

Turning to `COc1cccc(-c2nnc(NC(=O)c3ccc(S(=O)(=O)N(CC(C)C)CC(C)C)cc3)o2)c1`, the IC50 is 0.91 µM.

`COc1ccc(S(=O)(=O)n2cnc3cc(C)c(C)cc32)cc1C`: the concentration for half-maximal inhibition (IC50) was 13.6 µM.

In the case of `CC1CCCCC1n1c(=S)[nH]c2ccccc2c1=O` (stereo not drawn), the 50% inhibitory concentration (IC50) was 5.91 µM.

As for `CCN(CCCNC(=O)c1[nH]c(C)c(C(C)=O)c1C)c1cccc(C)c1`, the IC50 was 8.23 µM.

Turning to `O=C(CSc1n[nH]c(-c2ccco2)n1)N1c2ccccc2Sc2ccccc21`, the IC50 was 9.51 µM.

In the case of `O=C(Nc1ccc(Cl)c(Cl)c1)N1CCSC1c1ccco1` (stereo not drawn), the 50% inhibitory concentration (IC50) was 5.12 µM.

On to `COc1ccccc1N1CCN(c2nc(C)nc3c2oc2ccccc23)CC1`, for which the concentration for half-maximal inhibition (IC50) is 11.4 µM.

In the case of `Cc1nc2c(C(=O)NCc3ccc4c(c3)OCO4)c[nH]n2c(=O)c1Cc1ccccc1F`, the 50% inhibitory concentration (IC50) is 2.6 µM.

Turning to `O=C(Cc1ccccc1F)Nc1nc(-c2cccs2)cs1`, the IC50 was 6.95 µM.

Turning to `CC(C)C(c1nnnn1C1CCCC1)N1c2ccccc2CC1C` (stereo not drawn), the half-maximal inhibitory concentration (IC50) is 20.8 µM.

With `CC1CC(C)CN(C(=O)CSc2nnc(-c3ccc(Cl)s3)o2)C1` (stereo not drawn), the 50% inhibitory concentration (IC50) was 17.4 µM.

Consider `FC(F)(F)c1cccc(N2CCN(c3nnnn3-c3ccccc3)CC2)c1`, for which the half-maximal inhibitory concentration (IC50) is 20.8 µM.

Take `CCN(CC)c1nc(N)c2c(N)nc3c(c2c1C#N)CC(c1ccccc1)O3` (stereo not drawn): the concentration for half-maximal inhibition (IC50) was 6.58 µM.

Consider `CCCOC(=O)c1ccc(Oc2cn[nH]c2-c2ccc(OCC)cc2O)cc1`, for which the IC50 was 13.6 µM.

As to `O=C(Nc1nc2ccccc2s1)C1CCCN1S(=O)(=O)c1ccc(Cl)cc1` (stereo not drawn), the IC50 was 8.91 µM.

With `CCCCn1c(O)c(C(CC)=NCCc2ccccc2)c(=O)[nH]c1=O`, the concentration for half-maximal inhibition (IC50) was 14 µM.

In the case of `CC(C)COC(=O)NCCOC(=O)Nc1cccc(Cl)c1`, the IC50 is 19.6 µM.

Consider `Cc1cccc(Cc2c(C)nc3c(C(=O)NCc4ccco4)cnn3c2C)c1`, for which the IC50 is 49.6 µM.

Turning to `CC1(C)C(=O)OC(c2cc(Br)ccc2O)C(C)(C)C1=O` (stereo not drawn), the IC50 is 15.4 µM.

As to `C(=C\c1ccccc1)/CSc1nnc(-c2ccccn2)n1Cc1ccco1`, the concentration for half-maximal inhibition (IC50) was 12 µM.

For the molecule `COc1ccc(-n2c(COc3ccccc3)nnc2SCc2ccc(C#N)cc2)cc1`, the IC50 was 14.2 µM.

As to `CC(C)COc1ccc(-c2nnc(-c3ccco3)o2)cc1`, the concentration for half-maximal inhibition (IC50) was 40.6 µM.

As for `Cc1ccc2oc(C(=O)NCc3ccc4c(c3)OCO4)c(C)c2c1`, the half-inhibitory concentration (IC50) is 11.1 µM.

Turning to `O=C(Nc1ccc(Cl)cc1)N1CCC(c2nc(-c3cccs3)no2)CC1`, the IC50 is 6.4 µM.

Regarding `CCOc1ccc(-c2nc(C#N)c(N3CCCCCC3)o2)cc1`, the IC50 was 12.7 µM.

As for `COc1ccc(C(C)(C)C)cc1NC(=O)Nc1ccc2c(c1)OCO2`, the IC50 is 5.28 µM.

As for `COC(=O)c1c(C)oc2ccc(OC(=O)c3cccs3)cc12`, the 50% inhibitory concentration (IC50) was 9.49 µM.

Take `N#Cc1cn(Cc2ccccc2)c2ccccc12`: the IC50 was 15.3 µM.

Take `Cc1ccc(NC(=O)c2ccccc2O)cc1`: the concentration for half-maximal inhibition (IC50) is 16 µM.

As for `CCOc1ccc2nc(N3CCCN(C(=O)Nc4ccccc4C)CC3)c(C#N)cc2c1`, the IC50 was 36.3 µM.

On to `O=C1CCCC2=C1C(c1cccs1)n1nc(SCc3ccccc3)nc1N2` (stereo not drawn), for which the half-inhibitory concentration (IC50) is 15.8 µM.

Take `CCOC(=O)c1c(C)[nH]c(C)c1C(=O)Cn1nnc(-c2ccccc2C)n1`: the IC50 was 5.44 µM.

For the molecule `CCCCn1c(NC(=O)c2ccccc2)c(C#N)c2nc3ccccc3nc21`, the half-inhibitory concentration (IC50) is 2.79 µM.

Regarding `Cc1ccc2[nH]c(=O)c(CN(Cc3nnnn3Cc3ccccc3)C3CCCC3)cc2c1`, the IC50 is 53.3 µM.

Consider `O=S(=O)(Nc1nc2ccccc2nc1NCc1ccco1)c1ccccc1`, for which the IC50 is 8.89 µM.

As for `Cc1[nH]c2ccccc2c1NC(=O)CN1CCN(c2cccc(C(F)(F)F)c2)CC1`, the IC50 is 12.5 µM.

For `Cc1cc(NC(=O)c2ccccc2)sc1C`, the IC50 is 5.59 µM.

As to `COc1ccc(S(=O)(=O)Nc2ccc(S(=O)(=O)N3CCCCC3)cc2)cc1`, the concentration for half-maximal inhibition (IC50) is 15 µM.

For `CCc1ccccc1N(C)C(=O)CCc1nc(-c2ccc(C)cc2)no1`, the 50% inhibitory concentration (IC50) is 13.8 µM.

With `CCC(C(=O)N1CCN(c2cccc(Cl)c2)CC1)c1ccccc1` (stereo not drawn), the IC50 was 14.2 µM.

Consider `COC(=O)c1[nH]c2ccc(C)cc2c1NS(=O)(=O)c1ccc(F)c(C)c1`, for which the half-inhibitory concentration (IC50) is 1.75 µM.

On to `Cc1c(CCC(=O)O)c(=O)oc2cc3occ(-c4ccc(F)cc4)c3cc12`, for which the IC50 was 5.48 µM.

With `CCOC(=O)CSC1=C(C#N)C(c2ccco2)C(C(=O)Nc2cccc(C(F)(F)F)c2)=C(C)N1` (stereo not drawn), the IC50 was 9.34 µM.

Consider `CC1CCc2c(C(=O)Oc3cccc(-n4cnnn4)c3)csc2C1` (stereo not drawn), for which the 50% inhibitory concentration (IC50) was 20.2 µM.

Take `Clc1ccc(COC(Cn2ccnc2)c2ccc(Cl)cc2Cl)cc1` (stereo not drawn): the IC50 was 2.27 µM.

Consider `COc1ccccc1C(=O)Nc1nnc(-c2ccc3c(c2)CCCC3)o1`, for which the half-inhibitory concentration (IC50) is 6.32 µM.

With `C=C(C)COc1ccc(-c2[nH]ncc2Oc2ccccc2OCC)c(O)c1`, the IC50 was 6.14 µM.

Regarding `CCOC(=O)Cc1nnc2c(Nc3ccccc3F)nc3nonc3n12`, the 50% inhibitory concentration (IC50) is 6.82 µM.

Regarding `COCc1cc(C)nc2sc3c(=O)oc(C)nc3c12`, the IC50 was 96.2 µM.

Consider `COc1ccc(-n2c(C)cc(C(=O)COC(=O)Cn3cnc4ccccc43)c2C)cc1`, for which the IC50 is 3.33 µM.

Turning to `CCOC(=O)c1ccccc1NC(=O)c1c(F)c(F)c(F)c(F)c1F`, the IC50 is 23 µM.

Take `Oc1c(CN2CCN(c3ccccn3)CC2)cc(Cl)c2cccnc12`: the half-inhibitory concentration (IC50) is 11.4 µM.

For `CC(C)(C)c1ccc(OCC(=O)NCc2ccco2)c(Br)c1`, the IC50 was 14.6 µM.

For the molecule `Cc1cc(-c2ccco2)c(C#N)c2nc3ccccc3n12`, the IC50 is 9.09 µM.

Consider `O=C(Nc1ncc(Br)s1)C(Cc1ccccc1)n1cccc1` (stereo not drawn), for which the IC50 is 3.21 µM.

In the case of `COc1ccc(Cl)cc1N1CCN(CCNC(=O)Nc2ccccc2C)CC1`, the half-maximal inhibitory concentration (IC50) is 43.7 µM.

Take `C=CCN(CC=C)S(=O)(=O)c1ccc2nc(NC(=O)C(C)C)sc2c1`: the IC50 was 6.66 µM.

As to `CCNc1nc(NC(C)C)nc(N(C#N)CCOc2ccc(Cl)cc2Cl)n1`, the IC50 was 6.64 µM.

`CCOc1ccc(N(CC(=O)Nc2cccc(OC)c2)S(=O)(=O)c2c(C)noc2C)cc1`: the IC50 was 22.8 µM.

For `COc1cc2c3c(c1)C1(C(=O)N3C(C)(C)C=C2C)C(C#N)=C(N)Oc2cc(O)ccc21` (stereo not drawn), the IC50 is 6.64 µM.

For the molecule `c1ccc(-c2nc(N3CCCCCC3)nc(-n3ccnc3)n2)cc1`, the IC50 was 7.72 µM.

On to `CCOc1ccc(NS(=O)(=O)c2ccc(SC)cc2)cc1`, for which the IC50 is 6.84 µM.

`COc1c(C)cc(Br)cc1C(=O)Nc1cccc(NC(=O)c2ccco2)c1`: the IC50 is 7.48 µM.

For the molecule `O=C(Cc1ccccc1)Nc1ccccc1N1CCN(c2ccccc2)CC1`, the IC50 is 64.5 µM.

The values are drawn from PubChem BioAssay AID617 (SRMLSC, 2007).
